# Experimental data: ChEMBL document CHEMBL3734747, “Varioxiranols A-G and 19-O-Methyl-22-methoxypre-shamixanthone, PKS and Hybrid PKS-Derived Metabolites from a Sponge-Associated Emericella variecolor Fungus” (J Nat Prod, 2015)
# Activity calls are given as the source filed them. No cut-off for these calls is given here.
# Columns and labels:
# HepG2 [1] = assay: Decrease in acetyl-CoA carboxylase mRNA level in human HepG2 cells by RT-PCR analysis; type: functional, cell-based
# HepG2 [2] = assay: Decrease in fatty acid synthase mRNA level in human HepG2 cells by RT-PCR analysis; type: functional, cell-based
# HepG2 [3] = assay: Decrease in SREBP-1c mRNA level in human HepG2 cells by RT-PCR analysis; type: functional, cell-based
# HepG2 [4] = assay: Inhibition of oleic acid-induced total cholesterol level in human HepG2 cells at 10 uM; type: functional, cell-based
# Outline: (§1)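 HepG2 cells at 70–80% confluence exposed to 100 μM oleic acid in DMEM for 12 h, then compound at 10 μM plus 100 μM oleic acid for 6 h. Statin positive control. Intracellular total cholesterol and triglyceride measured with commercial kits. n = 3, experiment repeated in triplicate, mean ± SEM.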
# HepG2 [5] = assay: Inhibition of oleic acid-induced triglyceride level in human HepG2 cells at 10 uM; type: functional, cell-based; outline: as §1
# HepG2 [6] = assay: Inhibition of oleic acid-induced lipid accumulation in human HepG2 cells at 10 uM by oil red O staining analysis; type: functional, cell-based
# Outline: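 HepG2 cells in DMEM with 10% FBS and penicillin/streptomycin, grown to 70–80% confluence, preloaded with 100 μM oleic acid for 12 h, then given compound at 10 μM in DMEM/100 μM oleic acid for another 6 h. Statin positive control and DMEM/oleic acid blank. Oil Red O staining read by spectrophotometry at 358 nm. n = 8, experiment repeated in triplicate, mean ± SEM.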
# HepG2 [7] = assay: Cytotoxicity against human HepG2 cells upto 100 uM by MTT assay; type: cell-based
SMILES,inhibition (HepG2 [1]),inhibition (HepG2 [2]),inhibition (HepG2 [3]),inhibition (HepG2 [4]),inhibition (HepG2 [5]),inhibition (HepG2 [6]),Activity (HepG2 [7])
C=C(C)[C@H]1COc2c(C)cc(O)c(C(=O)c3c(O)ccc(CC=C(C)C)c3O)c2[C@@H]1O,Active,Active,Active,Active,Active,Active,Non-toxic
C/C=C/[C@H](O)[C@H](O)/C=C/c1cccc(OC)c1CO,–,–,–,–,inactive,Active,Non-toxic
CCC[C@H](O)[C@H](O)/C=C/c1cccc(OC)c1CO,–,–,–,inactive,Active,Active,Non-toxic
